# Columns and labels:
# [1] = tested on: Rattus norvegicus; test: Analgesic activity in po dosed rat spinal nerve ligation neuropathic pain model assessed as reversal of allodynia measured at 2 to 4 hrs; assay type: functional
# In short: (§1)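 Rat spinal nerve ligation model. Seven days after surgery, rats received a single oral dose (3, 10 or 30 mg/kg) of test agent or vehicle. Tactile allodynia was scored at 2, 4, 8 and 24 h post-dose with calibrated von Frey filaments using an up-down paradigm. Threshold is the force giving a 50% withdrawal rate. %MPE = (post-compound − post-SNL)/(pre-SNL − post-SNL) × 100, where 100% is full reversal.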
# [2] = target: Delta-type opioid receptor (Homo sapiens) (UniProt P41143); test: Binding affinity to delta opioid receptor (unknown origin) at 25 uM relative to control
# Sequence of Delta-type opioid receptor (Homo sapiens) (P41143 whole entry): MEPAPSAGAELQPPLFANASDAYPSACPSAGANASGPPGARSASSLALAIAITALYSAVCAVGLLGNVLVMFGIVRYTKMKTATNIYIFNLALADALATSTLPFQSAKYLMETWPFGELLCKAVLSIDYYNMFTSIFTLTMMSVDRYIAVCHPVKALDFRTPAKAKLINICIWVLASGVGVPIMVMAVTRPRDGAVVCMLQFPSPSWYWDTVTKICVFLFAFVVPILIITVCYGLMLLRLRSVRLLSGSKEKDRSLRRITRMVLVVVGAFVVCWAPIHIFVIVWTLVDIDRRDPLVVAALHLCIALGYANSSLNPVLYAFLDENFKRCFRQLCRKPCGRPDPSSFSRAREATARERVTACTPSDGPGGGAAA
# [3] = tested on: Rattus norvegicus; test: Analgesic activity in rat spinal nerve ligation neuropathic pain model assessed as reversal of allodynia at 30 mg/kg, po measured at 24 hrs relative to control; assay type: functional; in short: as §1
# [4] = target: hERG (KCNH2) (Homo sapiens, UniProt Q12809); test: Displacement of [35S]-MK0499 from human ERG expressed in HEK293 cell membranes at 10 uM after 2 hrs by liquid scintillation counting analysis relative to control; settings: membranes of HEK293 cells that express human ERG, probe [35S]-MK0499
# In short: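 hERG binding assay measuring displacement of 35S-labelled MK-0499, a known hERG blocker.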
# [5] = target: T1, Prostaglandin E2 receptor EP1 subtype (Homo sapiens) (UniProt P34995); test: Binding affinity to prostaglandin receptor EP1 (unknown origin) at 25 uM relative to control
# T1 sequence (whole entry): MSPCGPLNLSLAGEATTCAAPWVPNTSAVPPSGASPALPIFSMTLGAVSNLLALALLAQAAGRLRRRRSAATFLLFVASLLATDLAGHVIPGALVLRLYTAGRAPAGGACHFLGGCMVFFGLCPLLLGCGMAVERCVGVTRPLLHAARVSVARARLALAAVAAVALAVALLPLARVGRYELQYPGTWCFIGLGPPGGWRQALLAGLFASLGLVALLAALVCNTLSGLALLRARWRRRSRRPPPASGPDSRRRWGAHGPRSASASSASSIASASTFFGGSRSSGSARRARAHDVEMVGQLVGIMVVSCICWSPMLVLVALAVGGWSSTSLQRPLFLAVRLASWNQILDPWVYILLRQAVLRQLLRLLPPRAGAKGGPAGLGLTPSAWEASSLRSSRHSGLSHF
# [6] = target: T2, Sodium channel protein type 9 subunit alpha (Homo sapiens, UniProt Q15858); test: Inhibition of human NaV1.7 channel expressed in HEK293 cells by FRET assay; assay type: cell-based
# In short: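 HEK293 cells stably expressing human Nav1.7. Channel block was read in a functional membrane-potential assay based on FRET between two membrane-associated dyes; IC50 determined.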
# Target sequence in this assay (Q15858 whole entry): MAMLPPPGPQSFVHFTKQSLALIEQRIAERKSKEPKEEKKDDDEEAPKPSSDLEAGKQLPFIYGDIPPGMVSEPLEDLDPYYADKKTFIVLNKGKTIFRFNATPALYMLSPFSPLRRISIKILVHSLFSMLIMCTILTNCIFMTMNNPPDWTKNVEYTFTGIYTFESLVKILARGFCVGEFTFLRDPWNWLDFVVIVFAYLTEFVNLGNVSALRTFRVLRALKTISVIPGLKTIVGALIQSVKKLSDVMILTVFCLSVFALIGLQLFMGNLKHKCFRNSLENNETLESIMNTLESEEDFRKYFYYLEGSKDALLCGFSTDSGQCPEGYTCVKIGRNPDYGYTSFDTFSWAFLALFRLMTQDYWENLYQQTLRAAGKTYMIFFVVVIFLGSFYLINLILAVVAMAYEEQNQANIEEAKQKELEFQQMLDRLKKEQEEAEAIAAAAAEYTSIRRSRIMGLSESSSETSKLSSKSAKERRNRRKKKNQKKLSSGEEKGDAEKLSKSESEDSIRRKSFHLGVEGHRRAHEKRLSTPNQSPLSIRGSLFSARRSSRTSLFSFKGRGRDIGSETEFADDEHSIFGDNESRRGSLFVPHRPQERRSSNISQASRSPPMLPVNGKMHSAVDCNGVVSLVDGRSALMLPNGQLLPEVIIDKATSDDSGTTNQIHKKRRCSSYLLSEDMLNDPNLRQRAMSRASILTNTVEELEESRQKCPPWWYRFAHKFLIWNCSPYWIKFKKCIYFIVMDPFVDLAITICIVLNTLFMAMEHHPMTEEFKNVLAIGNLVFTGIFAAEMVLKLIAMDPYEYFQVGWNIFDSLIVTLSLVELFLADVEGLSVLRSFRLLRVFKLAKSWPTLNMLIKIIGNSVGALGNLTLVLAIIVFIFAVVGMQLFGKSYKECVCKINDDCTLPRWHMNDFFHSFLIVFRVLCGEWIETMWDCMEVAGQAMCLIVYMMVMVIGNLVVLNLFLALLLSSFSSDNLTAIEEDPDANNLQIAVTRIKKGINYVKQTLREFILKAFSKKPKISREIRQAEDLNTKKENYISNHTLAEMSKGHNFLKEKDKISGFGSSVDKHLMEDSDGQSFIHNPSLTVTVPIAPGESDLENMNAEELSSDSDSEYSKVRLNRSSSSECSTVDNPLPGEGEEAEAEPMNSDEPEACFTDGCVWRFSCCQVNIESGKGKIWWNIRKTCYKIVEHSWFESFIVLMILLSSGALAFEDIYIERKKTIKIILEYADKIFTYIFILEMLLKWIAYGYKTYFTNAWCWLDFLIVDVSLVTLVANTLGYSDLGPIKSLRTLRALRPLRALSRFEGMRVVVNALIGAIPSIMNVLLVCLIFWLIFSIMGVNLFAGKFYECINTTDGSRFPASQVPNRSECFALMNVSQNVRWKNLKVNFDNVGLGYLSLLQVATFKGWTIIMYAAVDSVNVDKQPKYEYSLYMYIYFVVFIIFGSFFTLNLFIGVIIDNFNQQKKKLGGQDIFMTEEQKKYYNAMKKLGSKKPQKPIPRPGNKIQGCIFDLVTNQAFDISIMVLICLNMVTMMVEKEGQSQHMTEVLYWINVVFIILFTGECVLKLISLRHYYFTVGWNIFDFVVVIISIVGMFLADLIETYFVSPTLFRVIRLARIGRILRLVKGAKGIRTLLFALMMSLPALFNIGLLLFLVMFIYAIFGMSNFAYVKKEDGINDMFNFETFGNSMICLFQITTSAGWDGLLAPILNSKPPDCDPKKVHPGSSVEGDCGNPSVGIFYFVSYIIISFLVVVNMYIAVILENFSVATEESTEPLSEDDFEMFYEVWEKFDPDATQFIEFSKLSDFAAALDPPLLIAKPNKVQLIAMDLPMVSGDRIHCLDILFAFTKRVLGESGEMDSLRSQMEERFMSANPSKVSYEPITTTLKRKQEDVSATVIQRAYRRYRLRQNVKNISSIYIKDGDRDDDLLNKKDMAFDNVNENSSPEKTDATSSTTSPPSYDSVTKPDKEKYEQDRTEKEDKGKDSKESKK
# [7] = tested on: Rattus norvegicus; test: Analgesic activity in rat spinal nerve ligation neuropathic pain model assessed as reversal of allodynia at 30 mg/kg, po measured at 4 hrs relative to control; assay type: functional; in short: as §1
# [8] = tested on: Rattus norvegicus; test: Analgesic activity in rat spinal nerve ligation neuropathic pain model assessed as reversal of allodynia at 10 mg/kg, po measured at 24 hrs relative to control; assay type: functional; in short: as §1
# [9] = target: Sodium channel protein type 5 subunit alpha (Homo sapiens, UniProt Q14524); test: Binding affinity to inactivated state of human NaV1.5 channel by whole-cell patch clamp assay; settings: read-out: K
# Sequence of Sodium channel protein type 5 subunit alpha (Q14524 whole entry): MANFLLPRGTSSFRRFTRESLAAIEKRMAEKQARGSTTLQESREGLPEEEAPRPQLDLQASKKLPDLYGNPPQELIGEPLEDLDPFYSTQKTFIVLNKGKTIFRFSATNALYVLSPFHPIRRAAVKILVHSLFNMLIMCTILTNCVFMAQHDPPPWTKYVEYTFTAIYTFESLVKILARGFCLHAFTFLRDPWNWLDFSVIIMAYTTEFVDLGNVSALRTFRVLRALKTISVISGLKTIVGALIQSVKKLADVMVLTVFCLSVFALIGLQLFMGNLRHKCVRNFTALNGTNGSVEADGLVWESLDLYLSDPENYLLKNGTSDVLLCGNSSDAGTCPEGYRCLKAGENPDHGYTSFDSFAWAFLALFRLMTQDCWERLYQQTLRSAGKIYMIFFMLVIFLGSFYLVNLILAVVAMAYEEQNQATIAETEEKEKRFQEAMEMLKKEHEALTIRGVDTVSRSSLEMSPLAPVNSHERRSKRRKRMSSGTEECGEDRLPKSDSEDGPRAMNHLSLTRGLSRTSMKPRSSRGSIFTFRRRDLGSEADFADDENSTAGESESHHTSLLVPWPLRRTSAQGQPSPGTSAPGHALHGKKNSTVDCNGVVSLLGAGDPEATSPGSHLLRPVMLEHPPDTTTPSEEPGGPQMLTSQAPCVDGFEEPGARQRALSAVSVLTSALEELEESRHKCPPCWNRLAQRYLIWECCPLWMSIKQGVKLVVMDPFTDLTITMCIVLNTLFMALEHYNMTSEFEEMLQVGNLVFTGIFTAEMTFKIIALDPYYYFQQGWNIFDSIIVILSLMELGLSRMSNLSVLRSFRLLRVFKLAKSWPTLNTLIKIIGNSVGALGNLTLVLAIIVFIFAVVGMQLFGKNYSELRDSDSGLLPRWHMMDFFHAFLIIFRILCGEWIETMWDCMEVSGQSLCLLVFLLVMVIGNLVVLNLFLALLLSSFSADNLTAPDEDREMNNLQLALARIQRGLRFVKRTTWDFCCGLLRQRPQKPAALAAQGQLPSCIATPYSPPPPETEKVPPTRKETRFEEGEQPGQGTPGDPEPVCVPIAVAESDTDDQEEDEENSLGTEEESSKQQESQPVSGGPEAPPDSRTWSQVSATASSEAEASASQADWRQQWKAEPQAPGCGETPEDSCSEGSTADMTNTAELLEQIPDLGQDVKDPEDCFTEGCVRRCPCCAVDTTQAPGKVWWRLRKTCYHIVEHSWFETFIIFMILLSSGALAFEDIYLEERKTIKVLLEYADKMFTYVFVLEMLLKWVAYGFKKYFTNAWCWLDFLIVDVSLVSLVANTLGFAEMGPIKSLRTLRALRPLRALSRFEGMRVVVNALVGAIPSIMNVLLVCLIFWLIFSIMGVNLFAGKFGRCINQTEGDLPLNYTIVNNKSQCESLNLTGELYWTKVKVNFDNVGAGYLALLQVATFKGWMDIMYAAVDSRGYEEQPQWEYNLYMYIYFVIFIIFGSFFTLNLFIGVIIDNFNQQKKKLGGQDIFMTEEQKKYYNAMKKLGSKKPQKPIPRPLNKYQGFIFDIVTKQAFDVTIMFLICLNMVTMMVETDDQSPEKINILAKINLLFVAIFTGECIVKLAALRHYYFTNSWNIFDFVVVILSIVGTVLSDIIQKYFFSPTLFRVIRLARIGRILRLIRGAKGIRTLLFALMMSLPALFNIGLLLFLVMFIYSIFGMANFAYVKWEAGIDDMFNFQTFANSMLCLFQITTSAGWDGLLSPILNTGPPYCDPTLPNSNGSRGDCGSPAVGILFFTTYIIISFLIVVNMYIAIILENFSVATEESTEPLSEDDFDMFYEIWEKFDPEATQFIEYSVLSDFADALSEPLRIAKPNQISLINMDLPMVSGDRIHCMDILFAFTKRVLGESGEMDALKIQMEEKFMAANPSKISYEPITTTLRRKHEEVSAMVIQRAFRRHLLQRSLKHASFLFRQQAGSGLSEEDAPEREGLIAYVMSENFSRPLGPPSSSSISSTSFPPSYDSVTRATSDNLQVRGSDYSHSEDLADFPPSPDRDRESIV
# [10] = target: T2, Sodium channel protein type 9 subunit alpha; test: Binding affinity to inactivated state of human NaV1.7 channel by whole-cell patch clamp assay
# In short: (§2)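 Manual whole-cell voltage clamp measuring block of resting and inactivated channel states at room temperature. Data acquired at 50 kHz, filtered at 10 kHz. Bath: 40 mM NaCl, 120 mM NMDG-Cl, 1 mM KCl, 2.7 mM CaCl2, 0.5 mM MgCl2, 10 mM NMDG-HEPES, pH 7.4.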
# Target sequence in this assay (Q15858 whole entry, looked up): as the sequence (Q15858 whole entry) above
# [11] = tested on: Rattus norvegicus; test: Analgesic activity in rat spinal nerve ligation neuropathic pain model assessed as reversal of allodynia at 30 mg/kg, po measured at 8 hrs relative to control; assay type: functional; in short: as §1
# [12] = tested on: Rattus norvegicus; test: Analgesic activity in rat spinal nerve ligation neuropathic pain model assessed as reversal of allodynia at 10 mg/kg, po measured at 4 hrs relative to control; assay type: functional; in short: as §1
# [13] = tested on: Rattus norvegicus; test: Analgesic activity in rat spinal nerve ligation neuropathic pain model assessed as reversal of allodynia at 3 mg/kg, po measured at 4 hrs relative to control; assay type: functional; in short: as §1
# [14] = target: Mu-type opioid receptor (Homo sapiens) (UniProt P35372); test: Binding affinity to mu opioid receptor (unknown origin) at 25 uM relative to control
# [15] = target: T2, Sodium channel protein type 9 subunit alpha; test: Binding affinity to inactivated state of human NaV1.7 channel assessed as inhibition of current evoked by 6 ms depolarizations to 0 mV from holding potential -70 mV at 3 uM by whole-cell patch clamp assay relative to vehicle-treated control
# Target sequence in this assay (Q15858 whole entry, looked up): as the sequence (Q15858 whole entry) above
# [16] = target: Sodium channel protein type 8 subunit alpha (Homo sapiens) (UniProt Q9UQD0); test: Binding affinity to inactivated state of NaV1.6 channel (unknown origin) by whole-cell patch clamp assay; in short: as §2
# [17] = Plasma clearance in Sprague-Dawley rat at 3 mg/kg, po and 1 mg/kg, iv; assay type: ADME, organism-based
# In short: (§3)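 Fasted male Sprague–Dawley rats (n = 3 per route) were dosed with 1.5 mg/mL solutions in PEG300/water or DMSO/PEG300/water, either 1.0 mg/kg iv via femoral-vein cannula or 3.0 mg/kg by oral gavage. Blood was sampled at 5 min (iv only), 15 and 30 min, and 1, 2, 4, 6 and 8 h. Plasma levels were measured by LC–MS/MS after acetonitrile protein precipitation.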
# [18] = target: Kappa-type opioid receptor (Homo sapiens) (UniProt P41145); test: Binding affinity to kappa opioid receptor (unknown origin) at 25 uM relative to control
# [19] = tested on: Rattus norvegicus; test: Dose normalized AUC in Sprague-Dawley rat at 3 mg/kg, po; assay type: ADME, organism-based; design: dose 3 mg/kg, route oral; settings: in vivo; in short: as §3
# [20] = Half life in Sprague-Dawley rat at 3 mg/kg, po and 1 mg/kg, iv; assay type: ADME, organism-based; settings: in vivo; in short: as §3
# [21] = target: Cannabinoid receptor 2 (Homo sapiens) (UniProt P34972); test: Binding affinity to CB2 receptor (unknown origin) at 25 uM relative to control
# [22] = Oral bioavailability in Sprague-Dawley rat at 3 mg/kg; assay type: ADME, organism-based; settings: in vivo; in short: as §3
# [23] = tested on: Rattus norvegicus; test: Analgesic activity in rat spinal nerve ligation neuropathic pain model assessed as reversal of allodynia at 3 mg/kg, po measured at 2 hrs relative to control; assay type: functional; in short: as §1
# [24] = tested on: Rattus norvegicus; test: Analgesic activity in rat spinal nerve ligation neuropathic pain model assessed as reversal of allodynia at 10 mg/kg, po measured at 8 hrs relative to control; assay type: functional; in short: as §1
# [25] = target: Prostaglandin G/H synthase 1 (Homo sapiens) (UniProt P23219); test: Binding affinity to COX1 (unknown origin) at 25 uM relative to control
# Sequence of Prostaglandin G/H synthase 1 (Homo sapiens) (P23219 whole entry): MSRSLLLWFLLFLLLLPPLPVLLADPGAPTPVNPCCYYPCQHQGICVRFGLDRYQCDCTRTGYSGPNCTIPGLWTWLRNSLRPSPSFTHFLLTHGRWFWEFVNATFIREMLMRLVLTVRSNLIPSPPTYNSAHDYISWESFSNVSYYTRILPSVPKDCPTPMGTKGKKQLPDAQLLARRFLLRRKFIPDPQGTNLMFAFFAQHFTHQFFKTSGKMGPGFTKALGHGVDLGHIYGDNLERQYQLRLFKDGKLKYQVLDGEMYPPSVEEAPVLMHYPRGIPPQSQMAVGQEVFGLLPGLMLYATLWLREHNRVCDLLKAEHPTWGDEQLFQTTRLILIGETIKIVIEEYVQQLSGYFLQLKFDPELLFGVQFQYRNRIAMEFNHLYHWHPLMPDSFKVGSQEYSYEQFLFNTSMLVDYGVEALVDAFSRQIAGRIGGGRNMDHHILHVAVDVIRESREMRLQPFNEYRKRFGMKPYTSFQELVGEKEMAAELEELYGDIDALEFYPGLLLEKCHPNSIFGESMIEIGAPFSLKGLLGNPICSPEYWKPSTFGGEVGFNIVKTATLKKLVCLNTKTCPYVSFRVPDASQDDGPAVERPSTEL
# [26] = target: Sodium channel protein type 10 subunit alpha (Homo sapiens) (UniProt Q9Y5Y9); test: Binding affinity to inactivated state of NaV1.8 channel (unknown origin) by whole-cell patch clamp assay; in short: as §2
# [27] = tested on: Rattus norvegicus; test: Analgesic activity in rat spinal nerve ligation neuropathic pain model assessed as reversal of allodynia at 3 mg/kg, po measured at 24 hrs relative to control; assay type: functional; in short: as §1
compound,measurement,setting,value
O=C(N[C@H](Cc1ccccc1F)C(=O)N[C@@H]1CCc2c(F)c(F)cc(F)c2N(C2CC2)C1=O)C1CC1C(F)(F)F (some centres not stated),ED50,[1],15 mg/kg
same,Activity,[2],< 50%
same,Activity,[3],10%
same,"inhibition at 2 h, 10 µM",[4],26%
same,Activity,[5],< 50%
same,IC50,[6],117 nM
same,Activity,[7],55%
same,Activity,[8],4%
same,Kd,[9],2380 nM
same,K,[10],0.44 µM
same,Activity,[11],28%
same,Activity,[12],39%
same,Activity,[13],18%
same,Activity,[14],< 50%
same,inhibition,[15],48%
same,K,[16],3.88 µM
same,clearance,[17],43 mL/min/kg
same,Activity,[18],< 50%
same,AUC/dose,[19],0.72 µM·h/mg/kg
same,half-life,[20],1.9 h
same,Activity,[21],< 50%
same,bioavailability,[22],100%
same,Activity,[23],15%
same,Activity,[24],20%
same,Activity,[25],< 50%
same,K,[26],3.02 µM
same,Activity,[27],1%

# — ChEMBL document CHEMBL2390921, “A novel benzazepinone sodium channel blocker with oral efficacy in a rat model of neuropathic pain” (Bioorg Med Chem Lett, 2013)
